Measured values from ChEMBL document CHEMBL1148915, “Steroids and sesquiterpenoids from the soft corals Dendronephthya gigantea and Lemnalia cervicorni” (2004).

Experiments:
[1] = system: P388; assay: Cytotoxicity against mouse P388 cells; format: functional; details: read-out: ED50 (the source's name)
In short: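 P-388 mouse lymphocytic leukemia cells supplied by an academic lab (Purdue); in vitro cytotoxicity assay run by a previously described procedure; ED50 reported in µM; mithramycin included as positive control.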

[2] = system: HT-29; assay: Cytotoxicity against human HT29 cells; format: functional; details: read-out: ED50 (the source's name)
In short: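 HT-29 human colon adenocarcinoma cells obtained from ATCC; in vitro cytotoxicity assay run by a previously described procedure; value given as ED50 in µM; mithramycin run as positive control.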

| Structure (SMILES) | EC50 [1] | EC50 [2] |
| --- | --- | --- |
| CC(C)C/C=C/[C@@H](C)[C@H]1CC[C@H]2[C@@H]3CC[C@H]4CC(=O)C=C[C@]4(C)[C@H]3CC[C@]12C [DENDRONESTERONE A] | 9.84 µM | > 100 µM |
| CO[C@H](C(=O)[C@@H](O)[C@@H](C)O)[C@@H]1Cc2cc3cc(O[C@H]4C[C@@H](O[C@@H]5C[C@@H](O)[C@H](O)[C@@H](C)O5)[C@H](O)[C@@H](C)O4)c(C)c(O)c3c(O)c2C(=O)[C@H]1O[C@H]1C[C@@H](O[C@@H]2C[C@@H](O)[C@@H](O[C@@H]3C[C@](C)(O)[C@H](O)[C@@H](C)O3)[C@@H](C)O2)[C@H](O)[C@@H](C)O1 [PLICAMYCIN] | 0.15 µM | 0.21 µM |
| C=C1[C@H](O)C[C@@H]2[C@@H]3[C@H](C(C)C)CC[C@@]2(C)[C@@H]13 [LEMNALOL] | 16.3 µM | 10.5 µM |
| C=C1C[C@H](O)[C@@H]2[C@@H]3[C@H](C(C)C)CC[C@@]2(C)[C@@H]13 [CERVICOL] | > 50 µM | > 50 µM |
| C=C(CC[C@@H](C)[C@H]1CC[C@H]2[C@@H]3CC[C@H]4CC(=O)C=C[C@]4(C)[C@H]3CC[C@]12C)C(C)C [DENDRONESTERONE B] | > 100 µM | > 100 µM |
| CC1=C[C@H](O)[C@@H]2[C@@H]3[C@H](C(C)C)CC[C@@]2(C)[C@@H]13 [ISOLEMNALOL] | > 50 µM | > 50 µM |
| CC(C)CCC(=O)[C@@H](C)[C@H]1CC[C@H]2[C@@H]3CC[C@H]4CC(=O)C=C[C@]4(C)[C@H]3CC[C@]12C | 8.93 µM | 9.03 µM |
| CC1=CC(=O)[C@@H]2[C@@H]3[C@H](C(C)C)CC[C@@]2(C)[C@@H]13 | > 50 µM | > 50 µM |
| CC(C)C/C=C/[C@@H](C)[C@H]1CC[C@H]2[C@@H]3CCC4=CC(=O)C=C[C@]4(C)[C@H]3CC[C@]12C [DENDRONESTERONE C] | > 100 µM | > 100 µM |
